# Assay results published in paper PMC8553955 (Plant Communications, 2021).
# Columns and labels:
# Phelipanche ramosa seeds [1] = assay: Inhibition of P. ramosa germination stimulation induced by GR24 or 2-PEITC; assay type: in vivo
# How it was run: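 Seeds from a genetic-group-1 population were surface-sterilized and conditioned in darkness at 21°C. Germination was stimulated with 10 nM (±)-GR24 or 100 nM 2-PEITC in the presence of test compound. Maximum inhibition and IC50 were derived from the response.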
# [2] = test system: A. thaliana htl-3/p35S::GFP-PrKAI2d3 seeds; assay: Arabidopsis germination assay, htl-3 complemented with PrKAI2d3; assay type: in vivo, Arabidopsis thaliana; settings: Arabidopsis Col-0, htl-3 and the three p35S::GFP-PrKAI2d3 complemented lines; data not shown
# How it was run: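 After-ripened (≥6 weeks), surface-sterilized seeds were suspended in 1 mM HEPES pH 7.5 at 10 mg/mL and dispensed at about 20–25 seeds per well. Stimulant (GR24 isomers) or DMSO control was added. Plates were incubated either 5 days at 25°C in darkness or, for thermo-inhibition, 7 days at 32–34°C under constant light (10 μmol m−2 s−1). Germination was scored as radicle protrusion. Groups were compared by Kruskal–Wallis.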
# Phelipanche ramosa seeds [3] = assay: Germination stimulation activity assay on P. ramosa seeds; settings: in vivo
# PrKAI2d3 [4] = assay: Thermostability of PrKAI2d3 by nanoDSF; assay type: binding, Phelipanche ramosa; settings: PrKAI2d3 at 10 μM, ligands at 100 μM
# How it was run: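 Protein at about 10 μM in PBS (100 mM phosphate pH 6.8, 150 mM NaCl) was mixed with ligand or no ligand. Intrinsic fluorescence (350/330 nm ratio) was recorded over a 1°C/min temperature ramp at 55% excitation. Apparent Tm was taken from the first derivative of the ratio curve.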
# Striga hermonthica seeds = assay: Germination stimulation activity assay on S. hermonthica seeds; assay type: in vivo
# How it was run: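 Surface-sterilized seeds were conditioned in darkness at 30°C. Compounds were dissolved at 10 mM in DMSO, serially diluted in water/DMSO 9:1, and applied at 10−13 to 10−6 M (final water/DMSO 99:1). Controls were 1% DMSO (negative) and 1 μM (±)-GR24 (positive). Germination was expressed relative to the positive control in each assay, with at least three repeats. EC50 came from a four-parameter logistic fit.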
# [5] = test system: A. thaliana htl-3/ShHTL7 seeds; assay: Arabidopsis germination assay, htl-3 expressing ShHTL7; assay type: in vivo
# [6] = test system: pea (Pisum sativum) shoot branching; assay: Pea shoot branching assay; assay type: in vivo; settings: direct injection in the stem, 100 μM, rms1-10
# rice (Oryza sativa) = settings: high concentration (50 μM); ref Nakamura et al., 2013; cited from earlier work
# PrKAI2d3 [7] = assay: Enzymatic assays with profluorescent probes and p-nitrophenyl acetate; assay type: biochemical, Phelipanche ramosa
smiles,measurement,setting,value
"CC1=CC(=O)CC(C)(C)[C@@]1(O)/C=C/C(C)=C\C(=O)O [ABA, abscisic acid]",IC50,Phelipanche ramosa seeds [1]; 2-PEITC (100 nM),34 nM
same,IC50,Phelipanche ramosa seeds [1]; GR24 (10 nM),100 nM
"S=C=NCCc1ccccc1 [2-PEITC, phenethyl isothiocyanate]",sensitivity of germination in words,[2],insensitive
same,Seeds of P. ramosa fold less sensitive than to (±)-GR24,Phelipanche ramosa seeds [3],approximately 10 000 fold
same,apparent melting temperature (Tm),PrKAI2d3 [4],45.1 °C
"CC1=CC(O)OC1=O [D-OH, 4-Hydroxy-2-methylbut-2-en-4-olide]",EC50,Striga hermonthica seeds,1200 nM
same,EC50,[5],3100 nM
same,"effect on branching control in pea, in words",[6],no effect on branching control
same,"bioactivity in rice, in words",rice (Oryza sativa),bioactive
"CC(=O)Oc1ccc([N+](=O)[O-])cc1 [p-NPA, para-nitrophenyl acetate]","PrKAI2d3 hydrolase activity with generic substrate, in words",PrKAI2d3 [7],no hydrolytic activity was detected
